Reference: ChEMBL document CHEMBL1137302 (J Med Chem, 2006)
The source made the active and inactive calls. The rule behind the calls is not given here.

Legend:
Rattus norvegicus = assay: Proerectile activity in rat measured as incidence of penile erection at 0.1 umol/kg, sc; type: functional
In short: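 Conscious male rats were given a single subcutaneous injection and observed for penile erections over the following 60 min. The read-out was the incidence of erections, expressed as % of animals ± SEM (n = 12–32 animals per group), with significance tested against controls. The value is the maximal incidence at the maximally effective dose.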

[1] = target: T1, D(4) dopamine receptor (Rattus norvegicus) (UniProt P30729); assay: Agonist activity at rat D4 receptor in HEK293 cells co-expressing Galphaqo5 by FLIPR relative to dopamine; type: functional, cell-based
T1 sequence (whole entry): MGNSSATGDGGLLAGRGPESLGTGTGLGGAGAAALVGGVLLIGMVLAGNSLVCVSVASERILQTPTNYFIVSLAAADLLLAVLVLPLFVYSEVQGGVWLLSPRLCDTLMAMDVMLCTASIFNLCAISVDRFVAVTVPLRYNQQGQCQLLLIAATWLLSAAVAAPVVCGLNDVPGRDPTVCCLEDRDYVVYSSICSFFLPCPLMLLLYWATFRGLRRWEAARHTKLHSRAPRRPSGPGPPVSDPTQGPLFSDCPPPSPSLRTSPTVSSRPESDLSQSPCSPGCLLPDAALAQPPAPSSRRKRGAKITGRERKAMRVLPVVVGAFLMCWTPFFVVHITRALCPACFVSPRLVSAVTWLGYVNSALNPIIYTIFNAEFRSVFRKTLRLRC

[2] = Agonist activity at ferret D4 receptor in HEK293 cells coexpressing G-alpha-qo5 by FLIPR; type: functional, cell-based, Mustela putorius furo; conditions: Mustela putorius
In short: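 HEK cells cotransfected with ferret D4 receptor and chimeric G protein Gqo5, with receptor activation read as a calcium flux signal on FLIPR. EC50 is the concentration giving half-maximal activation.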

D(4) dopamine receptor [3] = target: T2, D(4) dopamine receptor (Rattus norvegicus, UniProt P30729); assay: Agonist activity at rat D4 receptor in HEK293 cells coexpressing G-alpha-qo5 by FLIPR; type: functional, cell-based
T2 sequence (P30729 whole entry): T1 sequence (whole entry)

[4] = AUC in dog at 1 mg/kg, po; type: ADME, organism-based, Canis lupus familiaris; parameters: dose 1 mg/kg, route oral; conditions: plasma
In short: (§1)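 Single 1 mg/kg dose given iv, sc or orally to Sprague-Dawley rats, dogs and monkeys; plasma concentrations followed over time (mean ± SEM, n = 3). Cmax, AUC, half-life, clearance and bioavailability calculated from the curves.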

[5] = Plasma clearance in iv dosed rat; type: ADME, organism-based; in short: as §1
[6] = target: D(3) dopamine receptor (Homo sapiens) (UniProt P35462); assay: Agonist activity at human D3 receptor in HEK293 cells coexpressing G-alpha-qo5 by FLIPR upto 10 uM; type: functional, cell-based
D(3) dopamine receptor (Homo sapiens), sequence (P35462 whole entry): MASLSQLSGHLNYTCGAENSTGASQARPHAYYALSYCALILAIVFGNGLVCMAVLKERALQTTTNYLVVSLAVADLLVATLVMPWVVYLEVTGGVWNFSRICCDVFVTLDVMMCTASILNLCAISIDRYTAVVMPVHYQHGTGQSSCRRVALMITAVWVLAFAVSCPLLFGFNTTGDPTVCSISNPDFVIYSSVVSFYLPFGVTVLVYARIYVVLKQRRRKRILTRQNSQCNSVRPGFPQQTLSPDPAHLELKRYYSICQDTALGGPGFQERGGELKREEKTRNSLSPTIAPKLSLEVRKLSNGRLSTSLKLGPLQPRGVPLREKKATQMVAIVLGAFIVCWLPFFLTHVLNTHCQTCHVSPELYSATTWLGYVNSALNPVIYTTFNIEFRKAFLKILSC

[7] = Plasma clearance in iv dosed dog; type: ADME, organism-based, Canis lupus familiaris; in short: as §1
[8] = target: Phosphodiesterase 4 (Homo sapiens) (UniProt P27815+Q08499+Q07343+Q08493); assay: Activity at PDE4 at 10 uM; type: protein assay
In short: (§2)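 Broad selectivity panel (over 70 receptors, ion channels and neuronal receptors, PDE1-6 included) run at a single 10 µM concentration.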

[9] = target: Phosphodiesterase 6 (Homo sapiens) (UniProt Q13956+P18545+P35913+O43924+P16499+P51160); assay: Activity at PDE6 at 10 uM; type: protein assay; in short: as §2
[10] = Half life in rat at 1 mg/kg, sc; type: ADME, organism-based; parameters: dose 1 mg/kg, route subcutaneous; conditions: in vivo; in short: as §1
[11] = Half life in dog at 1 mg/kg, po; type: ADME, organism-based, Canis lupus familiaris; parameters: dose 1 mg/kg, route oral; conditions: in vivo; in short: as §1
[12] = Cmax in monkey at 1 mg/kg, po; type: ADME, organism-based, Macaca mulatta; parameters: dose 1 mg/kg, route oral; conditions: rhesus monkey, in vivo; in short: as §1
[13] = target: cGMP-dependent 3',5'-cyclic phosphodiesterase (Homo sapiens) (UniProt O00408); assay: Activity at PDE2 at 10 uM; in short: as §2
cGMP-dependent 3',5'-cyclic phosphodiesterase (Homo sapiens), sequence (O00408 whole entry): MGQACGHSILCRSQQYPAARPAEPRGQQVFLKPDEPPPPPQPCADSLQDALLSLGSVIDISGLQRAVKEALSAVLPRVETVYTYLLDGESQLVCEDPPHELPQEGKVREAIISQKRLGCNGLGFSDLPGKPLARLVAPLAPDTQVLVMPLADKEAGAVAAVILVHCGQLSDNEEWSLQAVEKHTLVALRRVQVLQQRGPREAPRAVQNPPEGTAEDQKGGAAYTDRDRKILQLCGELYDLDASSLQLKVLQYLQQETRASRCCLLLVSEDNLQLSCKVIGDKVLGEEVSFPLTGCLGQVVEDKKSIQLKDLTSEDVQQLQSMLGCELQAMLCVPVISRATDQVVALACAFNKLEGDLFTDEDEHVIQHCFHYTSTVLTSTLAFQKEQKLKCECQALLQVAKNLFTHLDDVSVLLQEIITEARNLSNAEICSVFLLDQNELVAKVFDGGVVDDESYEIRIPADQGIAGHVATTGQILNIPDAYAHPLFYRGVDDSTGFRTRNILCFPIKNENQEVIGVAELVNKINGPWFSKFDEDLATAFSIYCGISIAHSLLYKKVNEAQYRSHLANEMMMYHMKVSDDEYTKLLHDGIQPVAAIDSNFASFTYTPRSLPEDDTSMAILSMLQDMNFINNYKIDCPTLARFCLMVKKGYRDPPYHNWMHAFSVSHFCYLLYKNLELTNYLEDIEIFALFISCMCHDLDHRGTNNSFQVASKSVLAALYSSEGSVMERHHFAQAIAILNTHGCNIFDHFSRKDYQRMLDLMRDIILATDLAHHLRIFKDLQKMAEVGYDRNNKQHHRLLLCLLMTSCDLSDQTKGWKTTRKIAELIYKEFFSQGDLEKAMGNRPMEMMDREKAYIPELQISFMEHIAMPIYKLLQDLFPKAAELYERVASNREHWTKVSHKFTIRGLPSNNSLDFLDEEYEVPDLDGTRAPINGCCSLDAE

[14] = Bioavailability in rat at 1 mg/kg, po; type: ADME, organism-based; conditions: in vivo; in short: as §1
D(4) dopamine receptor [15] = target: T3, D(4) dopamine receptor (Homo sapiens, UniProt P21917); assay: Agonist activity at human D4.4 receptor in HEK293 cells coexpressing G-alpha-qo5 by FLIPR; type: functional, cell-based
T3 sequence (P21917 whole entry): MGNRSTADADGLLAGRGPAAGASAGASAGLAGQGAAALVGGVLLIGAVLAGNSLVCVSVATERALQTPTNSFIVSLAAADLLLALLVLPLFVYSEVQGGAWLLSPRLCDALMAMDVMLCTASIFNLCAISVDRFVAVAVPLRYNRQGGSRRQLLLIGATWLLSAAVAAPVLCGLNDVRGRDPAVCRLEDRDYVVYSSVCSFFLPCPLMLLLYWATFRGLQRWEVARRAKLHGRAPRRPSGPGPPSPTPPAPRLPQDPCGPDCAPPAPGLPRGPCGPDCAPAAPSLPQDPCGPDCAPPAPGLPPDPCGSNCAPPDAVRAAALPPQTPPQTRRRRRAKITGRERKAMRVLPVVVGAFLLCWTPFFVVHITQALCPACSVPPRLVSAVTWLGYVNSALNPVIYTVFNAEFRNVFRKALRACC

[16] = Cmax in rat at 1 mg/kg, sc; type: ADME, organism-based; parameters: dose 1 mg/kg, route subcutaneous; conditions: in vivo; in short: as §1
[17] = Cmax in rat at 1 mg/kg, po; type: ADME, organism-based; parameters: dose 1 mg/kg, route oral; conditions: in vivo; in short: as §1
[18] = Half life in rat at 1 mg/kg, po; type: ADME, organism-based; parameters: dose 1 mg/kg, route oral; conditions: in vivo; in short: as §1
[19] = Effect on canine cardiac Purkinje fiber repolarization measured as prolongation of action potential duration at 3 ug/mL; type: functional, Canis lupus familiaris
In short: (§3)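 Canine Purkinje fibers impaled with 3 M KCl microelectrodes. Fibers accepted with resting potential below -80 mV and APD 300-500 ms. Paced at BCL 2 s, then 800 and 400 ms. Two ascending concentrations applied, each after 25 min equilibration. APD90 measured at all three rates.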

D(2) dopamine receptor [20] = target: T4, D(2) dopamine receptor (Homo sapiens, UniProt P14416); assay: Agonist activity at human D2 receptor in HEK293 cells coexpressing G-alpha-qo5 by FLIPR relative to dopamine upto 10 uM; type: functional, cell-based
T4 sequence (P14416 whole entry): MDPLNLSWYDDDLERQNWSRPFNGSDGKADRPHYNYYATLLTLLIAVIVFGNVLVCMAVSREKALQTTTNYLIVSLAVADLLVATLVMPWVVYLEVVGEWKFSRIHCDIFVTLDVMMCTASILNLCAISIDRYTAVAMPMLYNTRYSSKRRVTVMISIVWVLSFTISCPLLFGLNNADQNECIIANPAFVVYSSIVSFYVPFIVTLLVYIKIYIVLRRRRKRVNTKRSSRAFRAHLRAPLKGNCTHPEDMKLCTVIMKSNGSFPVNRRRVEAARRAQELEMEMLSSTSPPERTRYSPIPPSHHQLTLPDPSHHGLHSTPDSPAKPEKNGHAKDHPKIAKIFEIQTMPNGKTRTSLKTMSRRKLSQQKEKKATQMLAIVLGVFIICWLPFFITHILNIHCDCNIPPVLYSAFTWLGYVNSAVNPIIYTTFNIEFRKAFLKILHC
In short: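 Ca2+ flux by FLIPR in HEK cells cotransfected with the D2 receptor (human, ferret or rat) plus chimeric G protein Gqo5.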

D(2) dopamine receptor [21] = target: T4, D(2) dopamine receptor; assay: Binding affinity to human D2S receptor
hERG = hERG (Homo sapiens, UniProt Q12809); assay: Blockade of current at hERG expressed in HEK293 cells at 1 ug/mL; type: cell-based; conditions: HEK293 cells that express hERG
hERG, sequence (Q12809 whole entry): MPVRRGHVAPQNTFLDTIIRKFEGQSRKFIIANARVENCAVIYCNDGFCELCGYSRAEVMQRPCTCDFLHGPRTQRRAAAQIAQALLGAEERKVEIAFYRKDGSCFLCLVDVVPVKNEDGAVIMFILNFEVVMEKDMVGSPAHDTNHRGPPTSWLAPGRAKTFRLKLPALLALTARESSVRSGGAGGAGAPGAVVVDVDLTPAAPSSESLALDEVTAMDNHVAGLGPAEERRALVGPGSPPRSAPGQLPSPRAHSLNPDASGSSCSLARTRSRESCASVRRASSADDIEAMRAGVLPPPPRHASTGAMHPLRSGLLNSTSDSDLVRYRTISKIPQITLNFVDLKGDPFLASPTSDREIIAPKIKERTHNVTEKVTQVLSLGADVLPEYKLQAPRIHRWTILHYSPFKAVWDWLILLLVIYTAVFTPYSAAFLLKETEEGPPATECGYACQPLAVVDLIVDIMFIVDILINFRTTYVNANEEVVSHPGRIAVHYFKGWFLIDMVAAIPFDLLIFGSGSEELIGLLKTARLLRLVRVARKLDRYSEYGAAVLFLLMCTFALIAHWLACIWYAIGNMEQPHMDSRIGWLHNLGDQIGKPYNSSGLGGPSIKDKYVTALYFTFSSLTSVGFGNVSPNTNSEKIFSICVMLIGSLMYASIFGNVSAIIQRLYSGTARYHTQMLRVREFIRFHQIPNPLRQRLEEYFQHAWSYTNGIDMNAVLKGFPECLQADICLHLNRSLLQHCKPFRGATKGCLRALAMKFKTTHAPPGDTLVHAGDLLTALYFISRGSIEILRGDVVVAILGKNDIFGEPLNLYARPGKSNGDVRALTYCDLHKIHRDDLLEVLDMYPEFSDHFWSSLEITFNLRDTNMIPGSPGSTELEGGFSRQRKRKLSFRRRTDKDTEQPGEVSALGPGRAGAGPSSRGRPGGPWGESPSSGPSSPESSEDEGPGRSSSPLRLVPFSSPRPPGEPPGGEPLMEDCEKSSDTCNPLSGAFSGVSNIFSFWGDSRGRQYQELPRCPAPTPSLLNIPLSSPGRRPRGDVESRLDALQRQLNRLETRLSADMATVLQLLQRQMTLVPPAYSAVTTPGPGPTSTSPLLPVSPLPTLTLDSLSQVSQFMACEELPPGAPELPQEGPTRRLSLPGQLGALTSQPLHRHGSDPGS
In short: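 hERG stably expressed in HEK 293 cells (MEM with 10% FBS, G418), whole-cell voltage clamp. Pipette: K aspartate/KCl/EGTA/MgATP, pH 7.3. Bath: NaCl-based HEPES, pH 7.4. Compound dissolved in DMSO and diluted in bath (DMSO ≤0.1%), one concentration per cell. Steps to -25, 0, 25, 50 mV for 3 s, then -50 mV for 4 s, from -80 mV every 15 s.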

[22] = Half life in monkey at 1 mg/kg, po; type: ADME, organism-based, Macaca mulatta; parameters: dose 1 mg/kg, route oral; conditions: rhesus monkey, in vivo; in short: as §1
D(2) dopamine receptor [23] = target: T4, D(2) dopamine receptor; assay: Displacement of [125I]7-OH-PIPAT from human D2L receptor expressed in HEK293 cell membrane; type: cell membranes
[24] = Cmax in dog at 1 mg/kg, po; type: ADME, organism-based, Canis lupus familiaris; parameters: dose 1 mg/kg, route oral; conditions: in vivo; in short: as §1
[25] = target: Phosphodiesterase 1 (Homo sapiens) (UniProt P54750+Q01064+Q14123); assay: Activity at PDE1 at 10 uM; type: protein assay; in short: as §2
[26] = AUC in monkey at 1 mg/kg, po; type: ADME, organism-based, Macaca mulatta; parameters: dose 1 mg/kg, route oral; conditions: rhesus monkey, plasma; in short: as §1
[27] = Bioavailability in monkey at 1 mg/kg, po; type: ADME, organism-based, Macaca mulatta; conditions: rhesus monkey, in vivo; in short: as §1
[28] = Effect on canine cardiac Purkinje fiber repolarization measured as prolongation of action potential duration at 1 ug/mL; type: functional, Canis lupus familiaris; in short: as §3

For Cc1cccc(C(=O)NCN2CCC(c3cccc[n+]3[O-])CC2)c1, the Activity (Rattus norvegicus) was 75%, the Efficacy [1] was 78% and the EC50 [2] was 160 nM. The EC50 (D(4) dopamine receptor [3]) was 93 nM, the AUC [4] was 4280 ng·h/mL and the clearance [5] was 12.3 mL/min/kg. For the same compound, the Activity [6] was “inactive”, the clearance [7] was 3.33 mL/min/kg and the Activity [8] was “inactive”. The Activity [9] was “inactive”, the half-life [10] was 72 min and the half-life [11] was 126 min. For the same compound, the Cmax [12] was 660 ng/mL, the Activity [13] was “inactive” and the bioavailability [14] was 68%. The EC50 (D(4) dopamine receptor [15]) was 89 nM, the Cmax [16] was 465 ng/mL and the Cmax [17] was 417 ng/mL. The half-life [18] was 108 min, the Activity [19] was 4.3% and the Activity (D(2) dopamine receptor [20]) was “inactive”. The Ki (D(2) dopamine receptor [21]) was greater than 10 µM, the inhibition at 1 ug/mL (hERG) was 14.4% and the half-life [22] was 120 min. For the same compound, the Ki (D(2) dopamine receptor [23]) was greater than 10 µM, the Cmax [24] was 1420 ng/mL and the Activity [25] was “inactive”. For the same compound, the AUC [26] was 2280 ng·h/mL, the bioavailability [27] was 91% and the Activity [28] was 0.6%.
